Assay results published in ChEMBL document CHEMBL2163238, “Design, synthesis, and biological evaluation of N-alkylated deoxynojirimycin (DNJ) derivatives for the treatment of dengue virus infection” (J Med Chem, 2012).
≈ marks a conversion by molar mass, not a printed value. Calls of active or inactive are those of the source. No cut-off for these calls is given here.

Columns and labels:
[1] = Plasma protein binding in rat plasma; format: ADME, cell-free; settings: read-out: PPB (converted)
Summary of the method: (§1)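 Binding of compound to human, rat or mouse plasma protein, reported as % bound.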

[2] = molecular target: CYP2C19 (Homo sapiens, UniProt P33261); experiment: Inhibition of human CYP2C19 at 10 uM; format: ADME
Summary of the method: (§2)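 Inhibition of CYP isoforms with compound at 10 μM, reported as % inhibition. CYP3A4 run with midazolam or testosterone as substrate.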

[3] = Metabolic stability in rat liver microsomes at 60 mins; format: ADME, Microsome; settings: read-out: Stability
[4] = Cytotoxicity against MDBK cells assessed as cell viability by MTT assay; format: cell-based, Bos taurus; settings: cattle
[5] = test system: Rattus norvegicus; experiment: Acute toxicity in Sprague-Dawley rat assessed as occurrence of soft feces at 50 to 100 mg/kg, po measured at 1 to 2 days; format: organism-based; design: route oral; settings: in vivo
Summary of the method: (§3)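 Single oral dose (25, 50, 100 or 200 mg/kg, or vehicle) given to 10-week-old male rats, 2 per group. Compound dissolved at 20 mM in PBS with 10% Solutol HS15, shaken 6 h at 37 °C. Animals observed 7 days for clinical signs, body weight and food consumption, then sacrificed on day 8.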

[6] = test system: Rattus norvegicus; experiment: Acute toxicity in Sprague-Dawley rat assessed as mortality at 25 to 200 mg/kg, po after 7 days; format: organism-based; design: dose 25-200 mg/kg, route oral; settings: in vivo, 168 h
[7] = test system: Rattus norvegicus; experiment: Acute toxicity in Sprague-Dawley rat assessed as body weight loss at 25 to 200 mg/kg, po after 7 days; format: organism-based; design: dose 25-200 mg/kg, route oral; settings: in vivo, 168 h; summary of the method: as §3
[8] = in vivo; settings: Sprague-Dawley, rat, po, 25 mg/kg
[9] = Antiviral activity against 1 MOI BVDV NADL infected in MDBK cells assessed as reduction in viral titer after 22 hrs; format: functional, cell-based, Bovine viral diarrhea virus 1-NADL; settings: Bovine viral diarrhea virus isolates and strains, MDBK, 22 h
Summary of the method: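 MDBK cells (2×10^5) infected 24 h after seeding with BVDV NADL at MOI 1, with 1 h adsorption at 37 °C. Washed, then compounds at 0.1–100 μM. Media harvested 22 h post-infection and plaque-titrated on MDBK under 1% methylcellulose for 3 days. Plaques counted directly or after neutral red staining. EC50 from dose–response curves, mean of 3 independent experiments.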

[10] = test system: Rattus norvegicus; experiment: Acute toxicity in Sprague-Dawley rat assessed as occurrence of diarrhea at 200 mg/kg, po measured at 1 to 2 days; format: organism-based; design: dose 200 mg/kg, route oral; settings: in vivo; summary of the method: as §3
[11] = Metabolic stability in human liver microsomes at 60 mins; format: ADME, Microsome; settings: read-out: Stability
[12] = Aqueous solubility in PBS at pH 7.4; format: physicochemical; settings: buffer
[13] = Volume of distribution in Sprague-Dawley rat at 5 mg/kg, iv; format: ADME, organism-based; design: dose 5 mg/kg, route intravenous; settings: in vivo
[14] = molecular target: T1, CYP3A4 (Homo sapiens, UniProt P08684); experiment: Inhibition of human CYP3A4 using testosterone as substrate at 10 uM; format: ADME; settings: probe testosterone; summary of the method: as §2
[15] = Plasma protein binding in human plasma; format: ADME, cell-free; settings: read-out: PPB (converted); summary of the method: as §1
[16] = test system: dengue virus type 2; experiment: Antiviral activity against 0.01 MOI DENV-2 NGC infected in BHK cells assessed as reduction in viral titer after 48 hrs; format: functional, organism-based
Summary of the method: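 BHK cells infected with DENV-2 New Guinea C at MOI 0.01 for 1 h. Inoculum removed, then compounds at 0.1–100 μM for 48 h at 37 °C. Supernatants titrated on Vero monolayers as 10-fold dilutions under 0.5% methylcellulose for 3–5 days. Foci detected by 4G2 immunostaining or crystal violet plaques. EC50 from dose–response curves, mean of 3 independent experiments.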

[17] = molecular target: T1, CYP3A4; experiment: Inhibition of human CYP3A4 using midazolam as substrate at 10 uM; format: ADME; settings: probe midazolam; summary of the method: as §2
[18] = molecular target: CYP2D6 (Homo sapiens, UniProt P10635); experiment: Inhibition of human CYP2D6 at 10 uM; format: ADME
Summary of the method: (§4)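 Inhibition of CYP isoforms by compounds tested at 10 μM, given as percent inhibition; contract in vitro ADME panel.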

[19] = test system: MDBK; experiment: Competitive inhibition of endoplasmic reticulum-resident alpha-glucosidase in MDBK cells infected with 1 MOI BVDV assessed as decrease in viral E2 protein mobility at 0.8 to 100 uM after 24 hrs by Western blotting; format: cell-based; settings: Bos taurus
Summary of the method: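 MDBK cells infected with BVDV at MOI 1 for 1 h, then compounds at 0.8, 4.0, 20 and 100 μM. Cells lysed in Laemmli buffer, run on 12% polyacrylamide gel and transferred to nitrocellulose. BVDV E2 mobility probed with monoclonal WB166 and β-actin detected in parallel. IR-dye secondary antibody, Odyssey imaging.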

[20] = Plasma protein binding in mouse plasma; format: ADME, cell-free; settings: read-out: PPB (converted); summary of the method: as §1
[21] = test system: Rattus norvegicus; experiment: Volume of distribution in Sprague-Dawley rat at 25 mg/kg, po; format: ADME, organism-based; design: dose 25 mg/kg, route oral; settings: in vivo
[22] = Aqueous solubility in PBS at pH 4; format: physicochemical; settings: buffer
[23] = Metabolic stability in mouse liver microsomes at 60 mins; format: ADME, Microsome; settings: read-out: Stability
[24] = molecular target: T2, CYP1A2 (Homo sapiens, UniProt P05177); experiment: Inhibition of human CYP1A2 at 10 uM; format: ADME; summary of the method: as §2
T2 sequence (P05177 whole entry): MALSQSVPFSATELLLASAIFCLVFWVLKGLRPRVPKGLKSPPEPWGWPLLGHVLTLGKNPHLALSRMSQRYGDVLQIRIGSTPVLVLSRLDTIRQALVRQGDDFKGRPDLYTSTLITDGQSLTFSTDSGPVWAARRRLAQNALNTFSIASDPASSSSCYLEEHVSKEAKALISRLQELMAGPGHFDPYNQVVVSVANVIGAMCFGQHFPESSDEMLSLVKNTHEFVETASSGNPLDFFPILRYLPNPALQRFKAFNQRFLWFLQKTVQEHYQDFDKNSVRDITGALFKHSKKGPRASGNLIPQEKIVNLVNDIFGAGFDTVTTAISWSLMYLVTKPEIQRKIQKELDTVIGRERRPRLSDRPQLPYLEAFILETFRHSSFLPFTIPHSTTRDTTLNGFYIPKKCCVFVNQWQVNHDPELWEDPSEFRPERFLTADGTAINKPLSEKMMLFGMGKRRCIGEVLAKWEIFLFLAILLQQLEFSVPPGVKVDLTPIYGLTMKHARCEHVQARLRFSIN

[25] = Cytotoxicity against human Huh7.5 cells assessed as cell viability by DRAQ5 and Sapphire 700 staining; settings: huh-7
[26] = molecular target: CYP2C9 (Homo sapiens, UniProt P11712); experiment: Inhibition of human CYP2C9 at 10 uM; format: ADME; summary of the method: as §4
[27] = Plasma half life in Sprague-Dawley rat at 5 mg/kg, iv; format: ADME, organism-based; design: dose 5 mg/kg, route intravenous
[28] = Cytotoxicity against BHK cells assessed as cell viability by MTT assay; format: cell-based, Mesocricetus auratus; settings: hamster
[29] = test system: Dengue virus; experiment: Antiviral activity against 0.01 MOI DENV infected in human Huh7.5 cells assessed as reduction in viral […] protein level at 0.1 to 100 uM after 2 days by Western blotting; format: functional, organism-based; settings: Huh-7

T1 sequence (P08684 whole entry): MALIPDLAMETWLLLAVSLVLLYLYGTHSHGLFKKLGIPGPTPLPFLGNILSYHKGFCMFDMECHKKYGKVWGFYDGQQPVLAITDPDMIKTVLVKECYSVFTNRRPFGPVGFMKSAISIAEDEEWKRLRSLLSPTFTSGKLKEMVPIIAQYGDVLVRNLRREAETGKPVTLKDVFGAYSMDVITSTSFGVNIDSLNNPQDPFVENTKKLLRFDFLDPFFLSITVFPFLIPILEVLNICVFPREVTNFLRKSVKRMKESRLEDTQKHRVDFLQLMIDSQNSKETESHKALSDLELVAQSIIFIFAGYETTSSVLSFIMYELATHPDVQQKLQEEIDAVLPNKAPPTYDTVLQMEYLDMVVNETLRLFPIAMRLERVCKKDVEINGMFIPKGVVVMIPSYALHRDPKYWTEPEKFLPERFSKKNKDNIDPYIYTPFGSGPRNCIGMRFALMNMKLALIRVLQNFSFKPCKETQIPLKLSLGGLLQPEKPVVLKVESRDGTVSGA
CYP2C19, sequence (P33261 whole entry, canonical isoform): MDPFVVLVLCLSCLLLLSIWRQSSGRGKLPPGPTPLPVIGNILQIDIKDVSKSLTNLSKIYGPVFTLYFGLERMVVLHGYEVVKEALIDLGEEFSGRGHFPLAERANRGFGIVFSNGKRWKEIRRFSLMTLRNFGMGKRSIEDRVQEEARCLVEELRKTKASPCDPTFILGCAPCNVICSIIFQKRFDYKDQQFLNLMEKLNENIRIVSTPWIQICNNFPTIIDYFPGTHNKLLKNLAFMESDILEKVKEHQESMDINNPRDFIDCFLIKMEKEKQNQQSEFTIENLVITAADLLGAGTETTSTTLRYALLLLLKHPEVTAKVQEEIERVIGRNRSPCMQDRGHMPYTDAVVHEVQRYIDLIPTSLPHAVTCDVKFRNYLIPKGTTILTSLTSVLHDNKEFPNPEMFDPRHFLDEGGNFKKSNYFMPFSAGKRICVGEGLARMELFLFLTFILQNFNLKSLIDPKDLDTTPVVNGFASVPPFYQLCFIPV
CYP2C9, sequence (P11712 whole entry): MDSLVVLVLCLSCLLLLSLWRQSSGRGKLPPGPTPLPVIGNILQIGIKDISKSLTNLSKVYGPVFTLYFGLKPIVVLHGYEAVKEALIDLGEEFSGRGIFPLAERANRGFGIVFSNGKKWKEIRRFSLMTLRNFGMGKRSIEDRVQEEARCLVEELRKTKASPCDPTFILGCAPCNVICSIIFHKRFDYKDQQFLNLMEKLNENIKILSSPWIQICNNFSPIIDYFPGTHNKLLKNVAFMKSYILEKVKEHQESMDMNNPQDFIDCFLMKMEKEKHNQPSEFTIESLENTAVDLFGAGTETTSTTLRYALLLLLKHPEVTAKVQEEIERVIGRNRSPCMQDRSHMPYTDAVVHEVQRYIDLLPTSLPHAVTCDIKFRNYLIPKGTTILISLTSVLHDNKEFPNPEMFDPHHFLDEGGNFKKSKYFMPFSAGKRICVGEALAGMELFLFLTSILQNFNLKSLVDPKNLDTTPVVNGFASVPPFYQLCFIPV
CYP2D6, sequence (P10635 whole entry, canonical isoform): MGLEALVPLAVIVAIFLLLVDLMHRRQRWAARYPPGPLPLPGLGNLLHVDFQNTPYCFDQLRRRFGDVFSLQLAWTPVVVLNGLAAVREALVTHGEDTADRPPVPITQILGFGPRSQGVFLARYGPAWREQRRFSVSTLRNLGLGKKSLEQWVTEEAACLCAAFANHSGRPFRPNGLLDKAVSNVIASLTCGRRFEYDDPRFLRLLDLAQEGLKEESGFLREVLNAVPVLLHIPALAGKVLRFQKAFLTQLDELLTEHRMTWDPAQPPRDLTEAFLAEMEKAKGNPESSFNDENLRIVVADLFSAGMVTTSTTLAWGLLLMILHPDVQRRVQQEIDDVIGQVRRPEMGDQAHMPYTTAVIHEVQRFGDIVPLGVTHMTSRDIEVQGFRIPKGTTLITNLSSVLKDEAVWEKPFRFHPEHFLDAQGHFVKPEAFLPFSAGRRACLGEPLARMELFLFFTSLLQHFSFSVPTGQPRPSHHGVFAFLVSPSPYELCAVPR

Molecule OC[C@@H]1[C@@H](O)[C@H](O)[C@@H](O)CN1CCCCCCOc1cc(F)ccc1F has a fraction unbound [1] of 0.32, an inhibition at 10 µM [2] of 1.6% and a remaining at 1 h [3] of 79%. For the same molecule, the CC50 [4] was > 500 µM, the Activity [5] was “Toxic” and the Activity [6] was “Non-toxic”. The Activity [7] was “Non-toxic”, the Tmax [8] was 4.2 h and the EC50 [9] was 500 nM. The Activity [10] was “Toxic”, the remaining at 1 h [11] was 91% and the solubility [12] was 292 µM (≈ 110 µg/mL). The Vd [13] was 3.1 L/kg, the inhibition at 10 µM [14] was -1.9% and the fraction unbound [15] was 0.26. The Activity [16] was “Dose-dependent effect”, the EC50 [16] was 400 nM and the inhibition at 10 µM [17] was 10.9%. The inhibition at 10 µM [18] was 11.4%, the inhibition [19] was “Active” and the fraction unbound [20] was 0.23. For the same molecule, the Vd [21] was 17.2 L/kg, the solubility [22] was 296 µM (≈ 111 µg/mL) and the remaining at 1 h [23] was 91%. The inhibition at 10 µM [24] was 24.4%, the Activity [25] was “Non-toxic” and the inhibition at 10 µM [26] was 7.1%. For the same molecule, the half-life [27] was 86.4 min, the CC50 [28] was > 500 µM and the Activity [29] was “Active”.
